Measurements taken from ChEMBL document CHEMBL1932933, “A small chemical library of 2-aminoimidazole derivatives as BACE-1 inhibitors: Structure-based design, synthesis, and biological evaluation” (Eur J Med Chem, 2012).
Values belong to the compound of their own block, whether it stands above or below them.

Columns and labels:
Beta-secretase 1 [1] = target: T1, Beta-secretase 1 (Homo sapiens, UniProt P56817); experiment: Inhibition of BACE1 using methoxycoumarin-Ser-Glu-Val-Asn-Leu-Asp-Ala-Glu-Phe-Lys-dinitrophenyl as substrate preincubated 1 hr before substrate addition measured after 15 mins by FRET assay
T1 sequence (P56817 whole entry): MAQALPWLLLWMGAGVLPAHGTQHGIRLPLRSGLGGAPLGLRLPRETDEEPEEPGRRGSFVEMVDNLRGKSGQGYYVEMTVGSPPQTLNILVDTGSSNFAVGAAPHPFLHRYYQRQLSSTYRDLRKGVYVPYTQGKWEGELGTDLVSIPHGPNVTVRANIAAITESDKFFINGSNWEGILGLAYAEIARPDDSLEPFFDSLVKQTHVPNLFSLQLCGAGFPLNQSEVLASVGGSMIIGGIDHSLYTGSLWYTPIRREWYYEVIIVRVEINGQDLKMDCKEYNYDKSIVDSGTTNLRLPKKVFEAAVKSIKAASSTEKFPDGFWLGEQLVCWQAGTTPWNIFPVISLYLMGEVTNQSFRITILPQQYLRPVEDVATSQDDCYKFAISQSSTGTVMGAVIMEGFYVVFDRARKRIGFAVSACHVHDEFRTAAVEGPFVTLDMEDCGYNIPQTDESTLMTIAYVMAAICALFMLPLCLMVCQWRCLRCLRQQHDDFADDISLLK

[2] = Inhibition of BACE1 in chicken primary telencephalon neurons assessed as reduction of amyloid beta38 secretion after 24 hrs by ELISA; parameters: species or system Gallus gallus
Procedure, shortened: (§1)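 Aβ secretion from neurons after 24 h of inhibitor treatment. Data were corrected for mean neuron viability from an MTT reduction assay run after 24 h of treatment. Values are the mean of three independent experiments.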

[3] = Inhibition of BACE1 in chicken primary telencephalon neurons assessed as reduction of amyloid beta40 secretion after 24 hrs by ELISA; parameters: species or system Gallus gallus; procedure, shortened: as §1
[4] = Inhibition of BACE1 in chicken primary telencephalon neurons assessed as reduction of amyloid beta42 secretion after 24 hrs by ELISA; parameters: species or system Gallus gallus; procedure, shortened: as §1
[5] = Cytotoxicity against chicken primary telencephalon neurons at 25 uM after 24 hrs by MTT assay; parameters: species or system Gallus gallus
[6] = Permeability of the compound by PAMPA; type: ADME; conditions: read-out: permeability
Beta-secretase 1 [7] = target: T1, Beta-secretase 1; experiment: Inhibition of BACE1 using methoxycoumarin-Ser-Glu-Val-Asn-Leu-Asp-Ala-Glu-Phe-Lys-dinitrophenyl as substrate at 100 uM preincubated 1 hr before substrate addition measured after 15 mins by FRET assay
[8] = Solubility of the compound; type: physicochemical
[9] = Cytotoxicity against chicken primary telencephalon neurons at 50 uM after 24 hrs by MTT assay; parameters: species or system Gallus gallus
[10] = Gallus gallus, 24 h, read-out: IC50

Compound: COc1cc(OC)cc(-c2ccc(Cc3cn(Cc4ccc(F)cc4)c(N)n3)cc2)c1
IC50 (Beta-secretase 1 [1]): 7.4 µM
IC50 [2, 10]: 15 µM
IC50 [3, 10]: 23 µM
IC50 [4, 10]: 19 µM
Activity [5]: Toxic
Papp [6]: 4 ×10⁻⁶ cm/s

Compound: CCn1cc(C(=O)O)c(=O)c2cc(F)c(N3CCNCC3)nc21 [ENOXACIN]
Papp [6]: 0.3 ×10⁻⁶ cm/s

Compound: CN1C(C(=O)Nc2ccccn2)=C(O)c2ccccc2S1(=O)=O [PIROXICAM]
Papp [6]: 0.4 ×10⁻⁶ cm/s

Compound: Nc1nc(Cc2ccc(-c3ccc(C(F)(F)F)cc3)cc2)cn1Cc1cc(F)cc(F)c1
IC50 (Beta-secretase 1 [1]): 5.59 µM
IC50 [2]: Not Active
IC50 [3]: Not Active
IC50 [4]: Not Active
solubility [8]: Insoluble

Compound: Nc1nc(Cc2ccc(-c3cccc4oc5ccccc5c34)cc2)cn1Cc1ccccc1Cl
IC50 (Beta-secretase 1 [1]): 5.95 µM
IC50 [2]: Not Active
IC50 [3]: Not Active
IC50 [4]: Not Active
Papp [6]: 4 ×10⁻⁶ cm/s

Compound: CN(C)CCCN1c2ccccc2Sc2ccccc21 [PROMAZINE]
Papp [6]: 11.5 ×10⁻⁶ cm/s

The next lines start with results.

inhibition (Beta-secretase 1 [7]): 19.6%
Compound: Nc1nc(Cc2ccccc2)cn1Cc1ccccc1

Papp [6]: 0.9 ×10⁻⁶ cm/s
Compound: Cn1c(=O)c2c(ncn2C)n(C)c1=O [CAFFEINE]

IC50 (Beta-secretase 1 [1]): 7.32 µM
IC50 [2, 10]: 33 µM
IC50 [3, 10]: 35 µM
IC50 [4, 10]: 27 µM
Papp [6]: 3.2 ×10⁻⁶ cm/s
Compound: COc1cc(OC)cc(-c2ccc(Cc3cn(Cc4cc(F)cc(F)c4)c(N)n3)cc2)c1
Activity [9]: Toxic
